Experimental data gathered from unrelated publications.
Target: Protein kinase C theta type (PRKCQ, Homo sapiens, UniProt Q04759)

`O=C(Nc1cnn(-c2csc(C(=O)NC3COC3)c2)c1)Nc1c(F)cccc1Cl` gave a remaining activity of 94.7% (enzyme activity, inhibitor; 5 µM).
With `CCS(=O)(=O)c1cc2cc(C[C@@](O)(CC(C)(C)c3ccc(F)cc3C(N)=O)C(F)(F)F)[nH]c2cn1` the remaining binding was 97% (cell-free assay, competition with immobilised ligand; 1 µM).
`Cn1cnc(Br)c1C1=CN(c2ncnc3[nH]cnc23)CCS1` gave an inhibition of 64.1% (enzyme activity, inhibitor, radiometric; 50 nM).
`Cc1cc(NC(=O)c2cccc3cc(-c4cccc5[nH]nc(N)c45)ccc23)ccc1F` gave an activity vs control of 93% (enzyme activity, inhibitor; 0.1 µM).
`Nc1nc(Nc2ccc(S(N)(=O)=O)cc2)nn1C(=O)c1c(F)cccc1F` gave a remaining signal of 114% (cell-free assay; 0.5 µM).
The remaining activity of `CC(C)(C)c1nc2c(s1)c1nc(N)ncc1c1ccc(NS(=O)(=O)c3c(F)cccc3F)c(F)c12` is reported as 115% (enzyme activity, inhibitor, radiometric; 1 µM).
`CCN(CC)c1ccc(C2=NNC(=O)CC2C)cc1[N+](=O)[O-]` (centres unmarked) gave a remaining activity of 98% (enzyme activity, inhibitor; 10 µM).
The inhibition of `CCN(CC)CCNC(=O)c1c(C)[nH]c(/C=C2\C(=O)Nc3ccc(F)cc32)c1C` is reported as 11% (enzyme activity, inhibitor; 10 µM).
For `Cc1c[nH]c2nccc(Oc3c(F)cc(Nc4cc(Cl)nc(N)n4)cc3F)c12`, the remaining binding was 66% (cell-free assay, competition with immobilised ligand; 0.1 µM).
`Cn1cncc1C1=CN(c2ncnc3[nH]cnc23)CCS1` gave an inhibition of 97.9% (enzyme activity, inhibitor, radiometric; 2 µM).
`CC(=O)N1CCC(c2ccc(C(=O)NC(=N)N)cc2C(F)(F)F)CC1` has a remaining binding of 91% (cell-free assay, competition with immobilised ligand; 1 µM).
For `CNCc1ccc(-c2cc(-c3nc(-c4ccc(S(=O)(=O)C(C)C)cc4)cnc3N)on2)cc1`, the inhibition was 0% (enzyme activity, inhibitor; 2 µM).
The remaining signal of `C[C@@H]1CCN(C(=O)CC#N)C[C@@H]1N(C)c1ncnc2[nH]ccc12` is reported as 89% (cell-free assay; 0.5 µM).
`CCC(=O)N[C@@H]1CC[C@H](C(=O)N(C)c2ccc(-c3nc4ccccc4o3)cc2)C1` has a remaining binding of 76% (cell-free assay, competition with immobilised ligand; 1 µM).
For `Cc1ccc(C(=O)NCc2ccsc2)cc1C#Cc1cn(C(C)C)c2ncnc(N)c12`, the activity vs control was 105% (enzyme activity, inhibitor; 1 µM).
`COc1cc(Cl)c(C(=O)N[C@@H](CN[C@H]2CC[C@@H](N)CC2)Cc2ccc(C#N)cc2)cc1-c1ccc(CN[C@H](C)c2ccc(C)cc2)o1` gave a remaining activity of 106% (enzyme activity, inhibitor; 1 µM).
`Cc1ccc(C(=O)Nc2ccc(CN3CCN(C)CC3)c(C(F)(F)F)c2)cc1C#Cc1cnc2cccnn12` has a remaining activity of 96% (enzyme activity; 23.5 nM).
The remaining signal of `O=C1NC(=O)c2cc(Nc3ccc(F)cc3)c(Nc3ccc(F)cc3)cc21` is reported as 98.7% (cell-free assay; 0.5 µM).
`COc1cccc(CNC(=O)c2nc3scc(COCc4ccc(C(=O)O)cc4)c3c(=O)[nH]2)c1` gave a remaining binding of 100% (cell-free assay, competition with immobilised ligand; 1 µM).
`CNC(=O)c1cc(Oc2ccc(NC(=O)Nc3ccc(Cl)c(C(F)(F)F)c3)cc2)ccn1` gave an inhibition of 3% (enzyme activity, inhibitor; 0.3 µM).
For `O=C(NCc1ncc(C(F)(F)F)cc1Cl)c1ccc2c(c1)C1(CCS(=O)(=O)CC1)[C@H](C1CC1)N2S(=O)(=O)c1ccc(F)cc1`, the remaining binding was 100% (cell-free assay, competition with immobilised ligand; 1 µM).
For `CCOc1cc(-c2nncn2C)ccc1Nc1ncc2cc(C)nc(NCC(C)(C)C)c2n1`, the inhibition was < 15% (enzyme activity, inhibitor, FRET; 1 µM).
For `O=C1Nc2ccc(Cl)cc2C1=Cc1cc(Cl)c(O)c(Cl)c1`, the remaining signal was 105% (cell-free assay; 0.5 µM).
`CCCOc1ccc(OC)c(F)c1C(=O)c1ccc(C(=O)N[C@@H]2CNC[C@H]2NC(=O)c2ccc3[nH]ncc3c2)cc1` gave a remaining activity of 22% (enzyme activity, inhibitor; 10 µM).
The remaining binding of `Nc1cnc(N2CCc3cc(S(=O)(=O)Nc4c(F)cc(Cl)cc4F)cc(N4CCCC4=O)c32)nc1` is reported as 89% (cell-free assay, competition with immobilised ligand; 1 µM).
`CN(C)C1CCN(CC#Cc2nn(C3CCCC3)c3nc(NCc4ccccc4)ncc23)C1` (centres unmarked) gave an inhibition of 19% (enzyme activity, inhibitor, FRET; 1 µM).
`CC(=O)Nc1c(C(C)=O)c(=O)n(C)c2nc(-c3ccc(Cl)cc3Cl)c(-c3ccc(Cl)cc3)cc12` has a remaining binding of 100% (cell-free assay, competition with immobilised ligand; 1 µM).
The inhibition of `COc1cc2ncnc(Nc3ccc(Oc4ccccc4)c(C)c3C)c2cc1OC` is reported as 8% (enzyme activity, inhibitor; 1 µM).
For `Cc1cnc(NC2CCOCC2)nc1-n1cnc(C(=O)NC(CN)c2cc(F)cc(Cl)c2)c1` (centres unmarked), the remaining activity was 99% (enzyme activity, inhibitor, radiometric; 1 µM).
